SIAE primary: human SIAE inhibitors, primary screen, biochemical, fluorescence polarization, FP-Rh probe, 1536-well HTS | SIAE FP-Rh probe binding | inhibition, % at 9.66 µM | 0.69% of 370,000 active;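 active = inhibition above a cutoff: mean of compounds within the control limits plus 3 SD of those, cut at about 17% in these data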;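 note: 0% = plate median of compound wells and 100% = probe without SIAE protein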
Target sequence (Q9HAT2 whole entry, looked up): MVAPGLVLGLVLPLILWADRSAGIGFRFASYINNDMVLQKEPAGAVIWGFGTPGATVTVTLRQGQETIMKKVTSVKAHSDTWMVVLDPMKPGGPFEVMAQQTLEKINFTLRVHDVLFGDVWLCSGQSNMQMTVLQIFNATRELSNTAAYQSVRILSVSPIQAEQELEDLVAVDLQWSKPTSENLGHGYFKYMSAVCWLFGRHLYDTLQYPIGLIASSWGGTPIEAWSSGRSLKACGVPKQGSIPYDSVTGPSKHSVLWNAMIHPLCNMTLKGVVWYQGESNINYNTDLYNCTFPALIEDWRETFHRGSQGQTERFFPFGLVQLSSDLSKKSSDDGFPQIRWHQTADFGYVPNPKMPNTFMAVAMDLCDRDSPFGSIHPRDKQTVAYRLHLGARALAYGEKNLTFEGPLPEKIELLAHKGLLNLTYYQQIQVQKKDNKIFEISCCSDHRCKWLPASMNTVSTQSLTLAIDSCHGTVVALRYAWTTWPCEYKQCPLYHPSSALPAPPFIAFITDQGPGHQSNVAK
DAGLB inh: DAGLB lipase inhibitors, primary screen, biochemical, fluorescence, HTS; Diacylglycerol lipase-beta (Homo sapiens), Q8NCG7; HEK293T DAGLB membrane lysate, EnzChek fluorogenic substrate; inhibition, % at 5.17 µM; 0.059% of 340,000 active; in the data active = inhibition above about 34%;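 note: 0% = enzyme with vehicle and 100% = wells lacking enzyme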
HTRA1 inhibitor: HTRA1 serine protease inhibitors, primary screen, biochemical, fluorescence polarization, HTS; Q92743; recombinant HTRA1, FP-rhodamine activity-based probe; inhibition, % at 5.96 µM; 0.5% of 340,000 active; AID 504803, 2011; in the data active = inhibition above about 36%;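 note: 0% = enzyme with DMSO and 100% = wells lacking enzyme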
TCR CD3 inh: inhibitors of human TCR-CD3 interaction, primary screen, biochemical, fluorescence, TAMRA-labeled TCR probe | inhibition, % at 9.4 µM | 0.37% of 360,000 active;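 note: recombinant mutant TCR 2C K166C tagged with TAMRA read by polarization; 0% = receptor in buffer alone and 100% = receptor with positive control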
mABHD4 FP: ABHD4 inhibitors, primary screen, biochemical, fluorescence polarization, mouse; 0.54% of 370,000 active; purified mABHD4, FP-Rh probe fluorescence polarization; inhibition, % at 8.92 µM;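 active = inhibition exceeding the mean over every tested compound plus 3 SD, cut at about 30% in these data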;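 note: 0% = plate median of compound wells and 100% = S159A mutant with DMSO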
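assay system = mABHD4 protein | compound dosing = single nominal dose of 8.92 µM, 0.89% DMSO final | read-out basis = percent inhibition of probe binding, normalized to plate controls | schedule = Enzyme–compound pre-incubation 45 min, then probe 60 min, both 25 °C | detection = fluorescence polarization, excitation 525 nm, emission 598 nm, BODIPY TMR filters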
DAGLB confirm: DAGLB lipase inhibitors, retest, confirmation, biochemical, fluorescence, HEK293T membranes | shares compounds with DAGLB inh | HEK293T DAGLB membrane lysate, EnzChek fluorogenic substrate | inhibition, % at 5.17 µM | 73% of 190 active;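 active = mean inhibition over triplicate wells above a set limit taken from the primary lipase screen, cut at about 34% in these data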;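 note: 0% = DAGLB with DMSO and 100% = wells lacking DAGLB enzyme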
HTRA1 inh conf: HTRA1 protease inhibitors, retest, confirmation, biochemical, fluorescence polarization. AID 540248, 2011. 66% of 1,600 active. shares compounds with HTRA1 inhibitor. recombinant HTRA1, FP-rhodamine activity-based probe. inhibition, % at 5.96 µM;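 active = mean inhibition over three repeats above a set limit taken from the earlier primary screen, cut at about 37% in these data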;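 note: 0% = HTRA1 with DMSO and 100% = wells lacking HTRA1; inhibitors block probe binding so polarization drops and inhibition rises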
BSA TAMRA ctr: compounds interfering with TAMRA-BSA probe, counter-screen for TCR-CD3 interaction inhibitor project, biochemical, fluorescence, TAMRA-labeled BSA; shares compounds with TCR CD3 inh; TAMRA-labeled BSA probe fluorescence counterscreen; inhibition, % at 9.4 µM; 10% of 1,200 active; in the data active = inhibition above about 23%;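 note: 0% = buffer low control and 100% = reference high control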
TCR-CD3 inh conf: TCR-CD3 interaction inhibitors, retest, confirmation, biochemical, fluorescence, TAMRA-labeled TCR probe; shares compounds with TCR CD3 inh; TAMRA-labeled TCR probe fluorescence binding assay; AID 652036, 2013; 48% of 1,200 active; inhibition, % at 9.4 µM
ABHD4 confirm: ABHD4 inhibitors, retest, confirmation, biochemical, fluorescence polarization, mouse. shares compounds with mABHD4 FP. purified mABHD4, FP-Rh probe fluorescence polarization. inhibition, % at 8.92 µM. 55% of 1,800 active;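 active = mean inhibition across replicates above the hit cutoff set in the primary screen, cut at about 30% in these data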;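 note: 0% = wild-type ABHD4 with DMSO and 100% = catalytically dead S159A mutant with DMSO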
An asterisk follows results filed as active. The list is not random: actives were taken first. Their share in the collection is about 1.6%. Cut-off read from the data, not from the text of the source, unless noted: active = inhibition above about 19%; inactive = the rest.

What do the screens show for `COc1cccc(/C=C2\CC3(OC(=O)c4ccccc4)CCCN2C3)c1` (stereo not drawn)?
SIAE primary: 4; mABHD4 FP: 1

How did O=[N+]([O-])c1cc(Cl)cc(/C=N/NC(=S)Nc2ccc(S(=O)(=O)N3CCOCC3)cc2)c1O do in these assays?
SIAE primary: 13; DAGLB inh: 61*; HTRA1 inhibitor: 62*; TCR CD3 inh: 42*; mABHD4 FP: 57*; DAGLB confirm: 73*; HTRA1 inh conf: 59*; BSA TAMRA ctr: -5; TCR-CD3 inh conf: 43*; ABHD4 confirm: 118*

How did COc1ccccc1N=Nc1nc(-c2ccccc2)c(-c2ccccc2)[nH]1 do in these assays?
SIAE primary: 13; DAGLB inh: 40*; HTRA1 inhibitor: 5; TCR CD3 inh: 5; mABHD4 FP: -102; DAGLB confirm: 50*

What do the screens show for `CC(C)C(=O)NC(c1cccs1)c1cc([N+](=O)[O-])c2cccnc2c1O` (stereo not drawn)?
DAGLB inh: 36*; HTRA1 inhibitor: 38*; DAGLB confirm: 20; HTRA1 inh conf: 37*

How did COc1ccc(-c2noc(C3CCCN(C(=O)Nc4cc(C)cc(C)c4)C3)n2)cc1 (stereo not drawn) do in these assays?
SIAE primary: -1; mABHD4 FP: -8

How did CC(C)[C@H](NC(=O)[C@@H]1Cc2c([nH]c3ccccc23)C2c3ccccc3C(=O)N21)C(=O)N1CCC[C@H]1C(=O)O (stereo partly drawn) do in these assays?
SIAE primary: -2; TCR CD3 inh: 6; mABHD4 FP: 6

How did COc1cc(/C=C2/C(=O)NN(c3ccc(C)c(Cl)c3)C2=O)cc([N+](=O)[O-])c1O do in these assays?
SIAE primary: -2; DAGLB inh: 39*; HTRA1 inhibitor: 30; TCR CD3 inh: -3; mABHD4 FP: 63*; DAGLB confirm: 38*; ABHD4 confirm: 56*

What do the screens show for `COc1ccc(OC)c(/C=N/NC(=O)CCc2ccc(O)c(O)c2)c1`?
SIAE primary: -2; DAGLB inh: 2; HTRA1 inhibitor: 53*; TCR CD3 inh: 5; mABHD4 FP: 12; HTRA1 inh conf: 79*

What do the screens show for `O=C1C(NS(=O)(=O)c2cccs2)=C(N2CCN(c3cccc(Cl)c3)CC2)C(=O)c2ccccc21`?
SIAE primary: 7; DAGLB inh: 41*; HTRA1 inhibitor: 58*; TCR CD3 inh: -5; mABHD4 FP: 55*; DAGLB confirm: 42*; HTRA1 inh conf: 75*; ABHD4 confirm: 56*

How did O=CN1CCN(C(C(=O)NC2CCCCC2)c2cc3c(cc2[N+](=O)[O-])OCO3)CC1 (stereo not drawn) do in these assays?
SIAE primary: 2; DAGLB inh: 0; HTRA1 inhibitor: 6; TCR CD3 inh: 2; mABHD4 FP: 4

Results for CC[C@H](CCC(=O)N(c1ccccc1)c1ccccc1)C1CC1 ?
SIAE primary: 4; mABHD4 FP: -8

Results for COc1cc(C=NNc2ccc(S(=O)(=O)Nc3ccccc3C(=O)O)cc2[N+](=O)[O-])ccc1O ?
SIAE primary: 13; DAGLB inh: 39*; HTRA1 inhibitor: 49*; TCR CD3 inh: 7; mABHD4 FP: 64*; DAGLB confirm: 50*; HTRA1 inh conf: 75*; ABHD4 confirm: 91*

What do the screens show for `COc1ccc(CNC(=O)O[C@H]2CC[C@@]34CCCN3C(=O)CCC[C@H]4[C@H]2C)cc1OC`?
SIAE primary: 12; mABHD4 FP: 2

What do the screens show for `O=C(O)c1ccccc1NS(=O)(=O)c1ccc(N/N=C/c2cccc(O)c2O)c([N+](=O)[O-])c1`?
SIAE primary: 0; DAGLB inh: 42*; HTRA1 inhibitor: 74*; TCR CD3 inh: 25*; mABHD4 FP: 86*; DAGLB confirm: 53*; HTRA1 inh conf: 78*; BSA TAMRA ctr: -19; TCR-CD3 inh conf: 24*; ABHD4 confirm: 77*

Results for O=C(O)Cc1ccc(N=Nc2c(O)c(C(=O)O)cc3ccccc23)cc1 ?
SIAE primary: 7; DAGLB inh: 11; HTRA1 inhibitor: 45*; TCR CD3 inh: 10; mABHD4 FP: 22; HTRA1 inh conf: 43*

Results for O=C(O)c1ccccc1NS(=O)(=O)c1ccc(NNC(=S)Nc2ccc(OC(F)F)cc2)c([N+](=O)[O-])c1 ?
SIAE primary: 8; DAGLB inh: 52*; HTRA1 inhibitor: 67*; TCR CD3 inh: 2; mABHD4 FP: 72*; DAGLB confirm: 67*; HTRA1 inh conf: 118*; ABHD4 confirm: 140*

How did O=C(CSc1nnc(-c2ccccc2)o1)NC1CCCC1 do in these assays?
SIAE primary: -2; DAGLB inh: 1; HTRA1 inhibitor: -7; TCR CD3 inh: -4; mABHD4 FP: 2

What do the screens show for `CC(=O)Nc1ccc(C=NNc2ccc(S(=O)(=O)Nc3ccccc3C(=O)O)cc2[N+](=O)[O-])cc1`?
SIAE primary: -3; DAGLB inh: 37*; HTRA1 inhibitor: 35; TCR CD3 inh: -5; mABHD4 FP: 55*; DAGLB confirm: 56*; ABHD4 confirm: 77*

Results for CCOC1=C2[C@H](c3ccccc3)N(S(=O)(=O)c3ccc(C)cc3)[C@H](C(C)C)[C@H]2C(C#N)(C#N)C(C#N)(C#N)C1 ?
SIAE primary: -10; TCR CD3 inh: 5; mABHD4 FP: -1

What do the screens show for `COc1ccc(CCNc2ncnc3cc(OC)c(OC)cc23)cc1OC`?
SIAE primary: -6; DAGLB inh: 0; HTRA1 inhibitor: -1; TCR CD3 inh: -8; mABHD4 FP: -2

High-throughput results: PubChem BioAssay, The Scripps Research Institute Molecular Screening Center
